Test results reported in ChEMBL document CHEMBL1141861, “Synthesis and in vitro anti-hepatitis B and C virus activities of ring-expanded ('fat') nucleobase analogues containing the imidazo[4,5-e][1,3]diazepine-4,8-dione ring system” (Bioorg Med Chem Lett, 2005).

Key:
[1] = system: Huh-7; test: Selectivity index (toxicity/antiviral activity); format: functional
In short: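 Huh7 ET HCV luciferase replicon cells, single 10 µM primary screen. Index is the ratio of β-actin RNA level (% control) to replicon-derived luciferase activity (% control).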

[2] = system: Huh-7; test: Cytotoxicity against Huh7ET cell line containg HCV replicon at 10 uM assessed by measuring the beta-actin RNA level relative to control; format: functional, Homo sapiens
In short: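 Huh7 ET HCV replicon (luciferase reporter) cells treated at 10 µM in the same primary screen. Cellular β-actin RNA level is used to compute cytotoxicity, expressed as % of control.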

[3] = system: Hepatitis C virus; test: Antiviral activity against HCV in Huh7 ETcell line at 10 uM assessed by measuring HCV-RNA-derived LUC activity relative to control; format: functional, Hepacivirus hominis
In short: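 Primary single-concentration screen (10 µM) in Huh7 ET cells carrying an HCV RNA replicon with a stable luciferase reporter. Replicon-derived luciferase activity serves as an indirect measure of HCV RNA and is expressed as % of control.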

[4] = system: HepG2; test: Selectivity index (CC50/EC50) for inhibition of HBV replicative intermediate synthesis in human hepatoblastoma 2.2.15 cells; format: functional
In short: (§1)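 2.2.15 cells were dosed daily for nine days. CC50 is the neutral red uptake concentration causing a twofold reduction versus untreated cultures. EC50 is from blot hybridization of intracellular replicative intermediates or extracellular virion DNA, by linear regression. Index = CC50/EC50.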

[5] = system: Hepatitis B virus; test: Inhibition of synthesis of intracellular HBV DNA replicative intermediates in cultured human hepatoblastoma 2.2.15 cells; format: functional, organism-based; details: HepG2 2.2.15
In short: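 2.2.15 cells were dosed daily for nine days and lysed 24 h after day 9. Intracellular HBV DNA replicative intermediates were measured by Southern/dot blot hybridization with ³²P-labelled HBV probes. EC50 and EC90 came from linear regression on combined treated-culture data, with SD from the regression standard error.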

[6] = system: Hepatitis B virus; test: Inhibition of synthesis of extracellular virion DNA release in cultured human hepatoblastoma 2.2.15 cells; format: functional, organism-based; details: HepG2 2.2.15
In short: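 Confluent 2.2.15 cells were dosed daily for nine days. Culture medium was collected daily, and extracellular virion HBV DNA was assayed on days 0, 3, 6 and 9 by blot hybridization using ³²P-labelled HBV-specific probes. EC50 and EC90 (50%/90% inhibition) came from linear regression on all treated cultures, with SD taken from the regression standard error.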

[7] = system: HepG2; test: Cytotoxicity against human hepatoblastoma 2.2.15 cells; format: functional
In short: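 Confluent HBV-producing 2.2.15 cells received compound daily for nine days. Cytotoxicity was read by neutral red dye uptake. CC50 is the concentration giving a twofold drop in uptake from the mean of untreated cultures.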

[8] = system: HepG2; test: Selectivity index (CC50/EC50) for inhibition of HBV virion DNA synthesis in human hepatoblastoma 2.2.15 cells; format: functional; in short: as §1

| SMILES | Selectivity index [1] | Activity [2] [%] | Activity [3] [%] | Selectivity index [4] | EC50 [5] [µM] | EC90 [5] [µM] | EC90 [6] [µM] | CC50 [7] [µM] | Selectivity index [8] | EC50 [6] [µM] |
| --- | --- | --- | --- | --- | --- | --- | --- | --- | --- | --- |
| CCCCCCCCCCCCNc1nc(=O)c2c(nc(Br)n2Cc2ccc(OC)cc2)c(=O)[nH]1 | 1 | 47 | 47 |  |  |  |  |  |  |  |
| COc1ccc(Cn2c(Br)nc3c(=O)nc(N)[nH]c(=O)c32)cc1 | 1.435 | 89 | 62 |  |  |  |  |  |  |  |
| NC(=O)c1ncn([C@@H]2O[C@H](CO)[C@@H](O)[C@H]2O)n1 [RIBAVIRIN] | 0.42 | 12 | 89 |  |  |  |  |  |  |  |
| CCCCCCCCCCNc1nc(=O)c2c(nc(Br)n2Cc2ccc(OC)cc2)c(=O)[nH]1 | 0.604 | 32 | 53 |  |  |  |  |  |  |  |
| CCCCCCCCCCCCCCNc1nc(=O)c2c(nc(Br)n2Cc2ccc(OC)cc2)c(=O)[nH]1 | 0.532 | 34 | 64 |  |  |  |  |  |  |  |
| CNc1nc(=O)c2c(nc(Br)n2Cc2ccc(OC)cc2)c(=O)[nH]1 | 1.453 | 48 | 33 |  |  |  |  |  |  |  |
| CCNc1nc(=O)c2c(nc(Br)n2Cc2ccc(OC)cc2)c(=O)[nH]1 | 1.912 | 65 | 34 |  |  |  |  |  |  |  |
| COc1ccc(Cn2c(Br)nc3c(=O)nc(NCc4ccccc4)[nH]c(=O)c32)cc1 | 1.255 | 69 | 55 |  |  |  |  |  |  |  |
| CCCCCCCCNc1nc(=O)c2c(nc(Br)n2Cc2ccc(OC)cc2)c(=O)[nH]1 | 2.155 | 69 | 32 |  |  |  |  |  |  |  |
| CCCCCCCCNc1nc(=O)c2c(nc(Br)n2COCc2ccccc2)c(=O)[nH]1 | 2.1 | 61 | 29 |  |  |  |  |  |  |  |
| CCCCCCCCCCCCCCCCNc1nc(=O)c2c(nc(Br)n2Cc2ccc(OC)cc2)c(=O)[nH]1 | 0.043 | 3 | 70 |  |  |  |  |  |  |  |
| Nc1ccn([C@@H]2CS[C@H](CO)O2)c(=O)n1 [LAMIVUDINE] |  |  |  | 8602 | 0.251 | 0.648 | 0.151 | 2160 | 44979 |  |
| CCCCCCCCNc1nc(=O)c2c(nc(Br)n2Cc2ccccc2)c(=O)[nH]1 | 1.06 | 83 | 78 | 34 | 8.4 | 28 | 6.9 | 286 | 168 | 1.7 |
